{
  "source": "ChEMBL document CHEMBL3853307",
  "about": "“Anti-inflammatory Effect of Methyl Gallate on Experimental Arthritis: Inhibition of Neutrophil Recruitment, Production of Inflammatory Mediators, and Activation of Macrophages” (J Nat Prod, 2016)",
  "test_system": "J774.A1",
  "test": "Antiinflammatory activity in mouse J774A.1 cells assessed as inhibition of zymosan and IFNgamma-induced COX2 expression at 1 to 10 uM preincubated for 1 hr followed by zymosan and IFNgamma addition measured after 24 hrs by Western blot analysis",
  "type": "functional, cell-based",
  "in_short": "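J774A.1 cells in six-well plates pretreated 1 h (0.1−10 μM) before zymosan (10 μg per 10^5 cells) and/or IFN-γ (25 U/mL) for 24 h. Lysates (Tris/NaCl/MgCl2/0.5% NP40 with protease inhibitors); 30 μg protein run on 7.5% SDS-PAGE, transferred to PVDF, probed for COX-2, iNOS and α-tubulin.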",
  "note": "Active and inactive are the calls of the source. No cut-off for these calls is given here.",
  "data": [
    {"smiles": "COC(=O)c1cc(O)c(O)c(O)c1", "note": "[GALLIC ACID METHYL ESTER]", "values": [
      {"measurement": "inhibition", "result": "Active"}
    ]}
  ]
}
